Results published in ChEMBL document CHEMBL2086356, “Identification of a novel family of BRAF(V600E) inhibitors” (J Med Chem, 2012).
The source made the active and inactive calls. The calls are words filed in the database; no cut-off is given here.

Key:
Homo sapiens [1] = organism: Homo sapiens; experiment: Selectivity ratio of IC50 for human 6x-His tagged wild type BRAF to IC50 for human 6x-His tagged BRAF V600E mutant
[2] = target: Serine/threonine-protein kinase B-raf (Homo sapiens, UniProt P15056, V600E); experiment: Inhibition of human 6x-His tagged BRAF V600E mutant expressed in Sf9 cells by ELISA based kinase assay
Chain of Serine/threonine-protein kinase B-raf (Homo sapiens, UniProt P15056, V600E) (P15056 2-766 V600E limits assumed): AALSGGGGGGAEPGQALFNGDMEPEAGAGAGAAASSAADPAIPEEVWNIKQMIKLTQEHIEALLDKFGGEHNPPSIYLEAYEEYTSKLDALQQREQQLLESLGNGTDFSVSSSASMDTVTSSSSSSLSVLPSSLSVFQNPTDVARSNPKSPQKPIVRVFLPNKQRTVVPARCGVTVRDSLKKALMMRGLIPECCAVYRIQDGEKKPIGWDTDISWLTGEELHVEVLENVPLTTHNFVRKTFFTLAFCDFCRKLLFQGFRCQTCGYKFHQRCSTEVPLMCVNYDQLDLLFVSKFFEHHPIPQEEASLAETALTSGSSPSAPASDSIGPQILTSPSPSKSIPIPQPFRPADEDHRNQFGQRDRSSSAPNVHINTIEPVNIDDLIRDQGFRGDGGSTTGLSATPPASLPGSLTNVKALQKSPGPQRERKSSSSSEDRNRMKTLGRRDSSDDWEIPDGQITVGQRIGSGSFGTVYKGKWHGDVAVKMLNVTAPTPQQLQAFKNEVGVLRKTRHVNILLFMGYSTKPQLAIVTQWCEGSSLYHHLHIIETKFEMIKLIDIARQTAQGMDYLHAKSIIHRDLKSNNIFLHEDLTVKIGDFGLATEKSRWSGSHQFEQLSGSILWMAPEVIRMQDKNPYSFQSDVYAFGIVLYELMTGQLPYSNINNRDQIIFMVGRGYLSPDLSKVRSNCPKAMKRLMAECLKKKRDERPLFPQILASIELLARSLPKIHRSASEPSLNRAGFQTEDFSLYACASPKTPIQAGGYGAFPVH
Summary of the method: (§1)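 Enzyme at about 28–30 nM was preincubated with compound for 1 h at RT, then added to glutathione-plate-bound GST-MEK-His (50 μg/mL). Reaction in HEPES pH 7.0 with MgCl2 and 100 μM ATP ran 30 min at 37 °C. Read-out was anti-phospho-MEK1/2 then HRP chemiluminescence. Run in duplicate or triplicate; IC50 from a four-parameter logistic fit.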

[3] = target: T1, Serine/threonine-protein kinase B-raf (Homo sapiens, UniProt P15056); experiment: Inhibition of human 6x-His tagged wild type BRAF expressed in Sf9 cells by ELISA based kinase assay; summary of the method: as §1
T1 sequence (P15056 whole entry): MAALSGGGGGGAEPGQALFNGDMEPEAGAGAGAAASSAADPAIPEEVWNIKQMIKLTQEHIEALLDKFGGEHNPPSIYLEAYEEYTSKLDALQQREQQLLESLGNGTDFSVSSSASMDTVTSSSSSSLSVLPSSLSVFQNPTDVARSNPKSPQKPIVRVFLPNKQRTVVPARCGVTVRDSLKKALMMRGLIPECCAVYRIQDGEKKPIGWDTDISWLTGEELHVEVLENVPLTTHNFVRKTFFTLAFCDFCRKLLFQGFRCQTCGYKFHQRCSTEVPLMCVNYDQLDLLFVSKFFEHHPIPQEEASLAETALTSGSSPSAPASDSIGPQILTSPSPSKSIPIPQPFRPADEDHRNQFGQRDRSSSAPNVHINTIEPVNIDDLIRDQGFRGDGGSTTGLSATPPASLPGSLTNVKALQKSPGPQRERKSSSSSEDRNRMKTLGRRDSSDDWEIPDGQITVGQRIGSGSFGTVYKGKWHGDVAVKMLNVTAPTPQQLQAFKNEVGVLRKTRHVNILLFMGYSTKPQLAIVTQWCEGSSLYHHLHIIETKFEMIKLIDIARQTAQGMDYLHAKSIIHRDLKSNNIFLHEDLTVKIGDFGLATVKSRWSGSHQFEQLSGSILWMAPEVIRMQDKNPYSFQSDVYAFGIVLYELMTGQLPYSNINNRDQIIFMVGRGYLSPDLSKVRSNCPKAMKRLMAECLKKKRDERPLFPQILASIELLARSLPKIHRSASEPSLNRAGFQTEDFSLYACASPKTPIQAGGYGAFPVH

[4] = target: RAF proto-oncogene serine/threonine-protein kinase (Homo sapiens) (UniProt P04049); experiment: Inhibition of CRAF assessed as residual activity at 1 uM by ELISA based kinase assay
Chain of RAF proto-oncogene serine/threonine-protein kinase (Homo sapiens) (P04049 whole entry, the tested form may be a part): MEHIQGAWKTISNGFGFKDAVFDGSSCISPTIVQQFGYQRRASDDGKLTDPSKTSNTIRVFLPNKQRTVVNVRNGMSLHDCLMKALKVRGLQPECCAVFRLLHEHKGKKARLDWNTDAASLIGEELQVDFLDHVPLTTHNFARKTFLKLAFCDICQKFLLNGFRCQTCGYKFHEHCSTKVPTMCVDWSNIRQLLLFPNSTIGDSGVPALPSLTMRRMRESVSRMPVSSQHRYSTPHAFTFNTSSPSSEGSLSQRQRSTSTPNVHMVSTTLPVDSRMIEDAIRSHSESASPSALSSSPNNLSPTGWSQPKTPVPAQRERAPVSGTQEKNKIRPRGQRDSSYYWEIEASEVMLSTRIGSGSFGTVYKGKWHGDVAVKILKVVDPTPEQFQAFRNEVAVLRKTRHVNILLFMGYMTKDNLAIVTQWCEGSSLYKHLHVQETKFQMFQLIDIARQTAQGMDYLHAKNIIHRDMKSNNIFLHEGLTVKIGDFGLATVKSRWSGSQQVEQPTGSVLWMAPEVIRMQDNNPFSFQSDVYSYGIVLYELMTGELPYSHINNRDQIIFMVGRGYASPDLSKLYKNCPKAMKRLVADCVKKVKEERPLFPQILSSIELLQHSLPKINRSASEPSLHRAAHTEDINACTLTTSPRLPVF
Summary of the method: (§2)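 Single-point ELISA kinase assay at 1 μM inhibitor, reading phospho-MEK on immobilized GST-MEK-His. CRAF at 20–30 nM enzyme with 100 μM ATP; BRAF WT or V600E kinase domain (Sf9-expressed, 6xHis) under the same assay conditions. Remaining activity reported as mean of n = 3.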

[5] = target: Phosphatidylinositol 4,5-bisphosphate 3-kinase catalytic subunit gamma isoform (Homo sapiens) (UniProt P48736); experiment: Inhibition of PI3Kgamma assessed as residual activity at 1 uM
Chain of Phosphatidylinositol 4,5-bisphosphate 3-kinase catalytic subunit gamma isoform (Homo sapiens) (P48736 whole entry, looked up, canonical isoform): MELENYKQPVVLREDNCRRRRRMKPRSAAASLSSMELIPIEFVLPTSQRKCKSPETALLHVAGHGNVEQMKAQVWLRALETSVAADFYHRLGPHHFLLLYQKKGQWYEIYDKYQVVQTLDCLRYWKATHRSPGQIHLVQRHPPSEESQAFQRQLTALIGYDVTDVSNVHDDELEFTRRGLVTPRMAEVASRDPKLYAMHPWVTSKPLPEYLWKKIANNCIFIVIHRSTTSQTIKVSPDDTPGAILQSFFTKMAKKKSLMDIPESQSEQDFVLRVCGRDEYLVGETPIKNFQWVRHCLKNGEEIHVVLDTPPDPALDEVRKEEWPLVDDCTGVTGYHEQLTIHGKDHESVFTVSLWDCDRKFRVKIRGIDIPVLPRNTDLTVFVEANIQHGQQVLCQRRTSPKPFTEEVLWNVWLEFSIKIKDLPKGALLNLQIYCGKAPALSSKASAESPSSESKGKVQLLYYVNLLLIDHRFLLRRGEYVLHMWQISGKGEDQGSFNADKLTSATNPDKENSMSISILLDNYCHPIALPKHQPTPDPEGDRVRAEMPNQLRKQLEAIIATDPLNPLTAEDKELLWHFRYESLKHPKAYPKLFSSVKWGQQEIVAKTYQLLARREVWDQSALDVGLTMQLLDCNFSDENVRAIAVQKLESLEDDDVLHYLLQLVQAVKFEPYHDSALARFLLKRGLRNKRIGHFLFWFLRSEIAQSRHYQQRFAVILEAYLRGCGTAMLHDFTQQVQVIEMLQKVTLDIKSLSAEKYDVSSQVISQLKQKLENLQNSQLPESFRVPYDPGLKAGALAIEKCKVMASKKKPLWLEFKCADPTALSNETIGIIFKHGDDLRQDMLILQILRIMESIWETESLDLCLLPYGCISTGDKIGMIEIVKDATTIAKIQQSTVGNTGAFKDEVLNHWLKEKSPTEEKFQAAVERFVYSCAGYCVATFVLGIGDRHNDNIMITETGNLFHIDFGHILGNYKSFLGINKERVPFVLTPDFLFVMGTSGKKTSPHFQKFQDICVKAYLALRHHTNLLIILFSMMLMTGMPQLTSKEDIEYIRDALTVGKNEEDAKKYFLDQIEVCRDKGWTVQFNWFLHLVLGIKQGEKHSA

[6] = target: Phosphatidylinositol 4,5-bisphosphate 3-kinase catalytic subunit alpha isoform (Homo sapiens) (UniProt P42336); experiment: Inhibition of PI3Kalpha assessed as residual activity at 1 uM
Chain of Phosphatidylinositol 4,5-bisphosphate 3-kinase catalytic subunit alpha isoform (Homo sapiens) (P42336 whole entry, canonical isoform): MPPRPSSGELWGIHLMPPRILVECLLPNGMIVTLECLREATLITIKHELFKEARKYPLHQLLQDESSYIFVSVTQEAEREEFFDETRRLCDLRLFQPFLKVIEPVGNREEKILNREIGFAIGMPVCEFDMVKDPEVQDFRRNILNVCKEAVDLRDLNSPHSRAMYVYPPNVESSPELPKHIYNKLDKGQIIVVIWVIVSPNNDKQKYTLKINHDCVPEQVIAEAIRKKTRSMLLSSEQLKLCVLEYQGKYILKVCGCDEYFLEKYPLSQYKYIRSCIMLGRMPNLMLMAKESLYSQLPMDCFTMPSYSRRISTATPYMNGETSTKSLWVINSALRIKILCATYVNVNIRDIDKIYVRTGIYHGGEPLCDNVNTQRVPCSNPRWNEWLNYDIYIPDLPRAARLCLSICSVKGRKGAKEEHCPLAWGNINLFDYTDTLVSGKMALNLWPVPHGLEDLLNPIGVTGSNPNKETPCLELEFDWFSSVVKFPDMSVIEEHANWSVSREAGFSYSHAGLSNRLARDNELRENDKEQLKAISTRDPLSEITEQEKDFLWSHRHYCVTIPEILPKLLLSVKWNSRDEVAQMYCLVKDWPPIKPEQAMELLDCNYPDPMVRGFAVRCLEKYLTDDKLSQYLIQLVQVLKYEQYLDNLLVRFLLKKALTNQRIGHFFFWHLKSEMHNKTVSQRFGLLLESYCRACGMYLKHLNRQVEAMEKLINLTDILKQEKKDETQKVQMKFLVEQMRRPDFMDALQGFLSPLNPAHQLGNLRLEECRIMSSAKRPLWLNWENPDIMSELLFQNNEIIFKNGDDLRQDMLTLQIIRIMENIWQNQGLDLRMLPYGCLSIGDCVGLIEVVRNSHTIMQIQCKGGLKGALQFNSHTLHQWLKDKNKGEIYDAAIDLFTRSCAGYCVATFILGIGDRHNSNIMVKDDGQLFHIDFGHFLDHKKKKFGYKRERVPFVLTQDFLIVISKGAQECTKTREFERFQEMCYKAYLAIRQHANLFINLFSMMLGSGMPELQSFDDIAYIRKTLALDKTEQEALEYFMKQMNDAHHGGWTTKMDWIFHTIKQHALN

[7] = Inhibition of GSK3 assessed as residual activity at 1 uM
[8] = target: Serine/threonine-protein kinase pim-1 (Homo sapiens) (UniProt P11309); experiment: Inhibition of PIM1 assessed as residual activity at 1 uM
[9] = target: Serine/threonine-protein kinase PAK 1 (Homo sapiens) (UniProt Q13153); experiment: Inhibition of PAK1 assessed as residual activity at 1 uM
Chain of Serine/threonine-protein kinase PAK 1 (Homo sapiens) (Q13153 whole entry): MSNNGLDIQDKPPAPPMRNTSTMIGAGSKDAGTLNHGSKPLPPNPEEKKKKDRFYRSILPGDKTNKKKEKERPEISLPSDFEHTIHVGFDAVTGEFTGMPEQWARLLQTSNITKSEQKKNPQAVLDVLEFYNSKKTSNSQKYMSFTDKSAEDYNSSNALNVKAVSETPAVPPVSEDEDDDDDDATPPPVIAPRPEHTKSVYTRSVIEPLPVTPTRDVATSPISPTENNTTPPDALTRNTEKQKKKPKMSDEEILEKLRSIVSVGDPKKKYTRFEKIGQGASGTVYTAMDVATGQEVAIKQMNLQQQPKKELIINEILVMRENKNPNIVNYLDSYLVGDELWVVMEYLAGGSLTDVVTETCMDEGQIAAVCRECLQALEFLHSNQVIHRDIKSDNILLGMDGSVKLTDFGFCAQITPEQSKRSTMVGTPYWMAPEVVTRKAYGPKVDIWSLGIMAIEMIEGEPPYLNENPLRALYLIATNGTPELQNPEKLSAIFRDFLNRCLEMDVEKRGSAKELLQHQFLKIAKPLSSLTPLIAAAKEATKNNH

[10] = Inhibition of p70S6K assessed as residual activity at 1 uM by scintillation counter in presence of gamma-P32 ATP
Summary of the method: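 p70S6K (20 nM) was preincubated with inhibitor at RT in 20 mM MOPS, 30 mM MgCl2, 0.8 μg/μL BSA, 5% DMSO, pH 7.0, with S6 kinase/Rsk2 peptide (3.6 μM). After 15 min, ATP was added to 100 μM with γ-32P ATP and run 30 min. Product was captured on P81 paper, washed with phosphoric acid, and counted by scintillation. Remaining activity was measured at 1 μM, mean of n = 3.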

[11] = target: T1, Serine/threonine-protein kinase B-raf; experiment: Inhibition of human 6x-His tagged wild type BRAF expressed in Sf9 cells assessed as residual activity at 1 uM by ELISA based kinase assay; summary of the method: as §2
[12] = test system: Serine/threonine-protein kinase B-raf (Homo sapiens), P15056 [V600E]; experiment: Inhibition of human 6x-His tagged BRAF V600E mutant expressed in Sf9 cells assessed as residual activity at 1 uM by ELISA based kinase assay; summary of the method: as §2
Chain of Serine/threonine-protein kinase B-raf (Homo sapiens), P15056 [V600E] (P15056 whole entry V600E): as the sequence (P15056 whole entry) above, with V600E counted along it

Homo sapiens [13] = organism: Homo sapiens; experiment: Antiproliferative activity against human 451LU cells harboring BRAF V600E mutant by MTS assay; assay type: functional, cell-based
Summary of the method: (§3)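 451Lu melanoma cells were grown in DMEM with 5% FBS, and primary melanocytes (FOM) and fibroblasts (FF) were taken from neonatal foreskin epidermis. Cells were seeded at 5000/well, left to adhere overnight, then exposed to rising compound doses or DMSO for 72 h. Read-out was MTS absorbance at 490 nm, normalized to DMSO wells. At least 4 wells per condition; experiment done in triplicate.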

FOM = experiment: Antiproliferative activity against human FOM cells by MTS assay; assay type: functional, cell-based; summary of the method: as §3
FF2508 = experiment: Antiproliferative activity against human FF2508 cells by MTS assay; assay type: functional, cell-based; summary of the method: as §3
[14] = test system: Serine/threonine-protein kinase B-raf (Homo sapiens), P15056 [V600E]; experiment: Inhibition of B-Raf V600E mutant-mediated MEK phosphorylation in human 451LU cells by Western blotting

SMILES | IC50 [2] [nM] | IC50 [3] [nM] | further results
COc1ccc(C(c2ccc3cccnc3c2O)N2CCOCC2)cc1 (stereo not drawn) | 900 | 4000 | Ratio IC50 (Homo sapiens [1]): 2
O=S(=O)(Nc1cc(Sc2ccccn2)c(O)c2ccccc12)c1cccs1 | 190 | 350 | –
O=S(=O)(Nc1cc(Sc2ccccc2)c(O)c2ccccc12)c1cccs1 | 280 | 570 | –
Oc1c(C(Nc2ccccn2)c2ccco2)cc(Cl)c2cccnc12 (stereo not drawn) | – | 800 | –
Cc1cc(C)c2c(=O)n(C(=O)c3cccs3)sc2n1 | 600 | 400 | –
Oc1c(C(Nc2cccnc2)c2ccsc2)ccc2cccnc12 (stereo not drawn) | 800 | 2000 | Ratio IC50 (Homo sapiens [1]): 2
O=S(=O)(Nc1cc(Cl)c(O)c2ccccc12)c1cccs1 | 380 | 450 | –
O=S(=O)(Nc1cc(Sc2ncc[nH]2)c(O)c2ccccc12)c1cccs1 | 120 | 170 | Ratio IC50 (Homo sapiens [1]): 2
O=C(/C=C/S(=O)(=O)c1ccc(Cl)cc1)c1ccc(F)cc1 | 300 | 900 | Ratio IC50 (Homo sapiens [1]): 2
O=S(=O)(Nc1cc(Sc2nc[nH]n2)c(O)c2ccccc12)c1ccc(C(F)(F)F)cc1 | 210 | 190 | –
COc1cc(C(Nc2ccccn2)c2cc(Cl)c3cccnc3c2O)cc(Br)c1O (stereo not drawn) | 700 | 3000 | Ratio IC50 (Homo sapiens [1]): 2
Cn1nnnc1Sc1cc(NS(=O)(=O)c2cccs2)c2ccccc2c1O | 250 | 320 | –
CC(=O)Nc1ccc(S(=O)(=O)Nc2cc(Sc3nc[nH]n3)c(O)c3ccccc23)cc1 | 140 | – | –
O=S(=O)(Nc1ccc(O)c2ccccc12)c1cccs1 | 6100 | 9000 | –
O=C1C(Sc2ncn[nH]2)=C/C(=N\S(=O)(=O)c2cccs2)c2ccccc21 | 190 | 230 | –
CC(=O)N1CCc2cc(S(=O)(=O)Nc3cc(Sc4nc[nH]n4)c(O)c4ccccc34)ccc21 | 140 | 270 | –
O=C1CCC(=O)N1c1ccc(F)c(S(=O)(=O)Nc2cc(Sc3ncn[nH]3)c(O)c3ccccc23)c1F | 670 | 680 | –
CC(=O)Nc1ccc(S(=O)(=O)Nc2cc(Sc3ncn[nH]3)c(O)c3ccccc23)cc1 | – | – | Ratio IC50 (Homo sapiens [1]): 2
O=S(=O)(Nc1cc(Sc2nc[nH]n2)c(O)c2ccccc12)c1ccc2ccccc2c1 | 150 | 400 | –
O=S(=O)(Nc1cc(Sc2cnn[nH]2)c(O)c2ccccc12)c1cccs1 | 720 | 1470 | –
O=S(=O)(Nc1cc(Br)c(O)c2ccccc12)c1cccs1 | 320 | 340 | –
O=S(=O)(Nc1cc(Sc2ncn[nH]2)c(O)c2ccccc12)c1c(F)ccc(N(Cc2ccccc2)Cc2ccccc2)c1F | 3600 | 5800 | –
O=S(=O)(Nc1cc(Sc2ncn[nH]2)c(O)c2ccccc12)c1ccc(-c2ccccc2)cc1 | – | – | Activity [4]: 60%; Activity [5]: 75%; Activity [6]: 75%; Activity [7]: 75%; Activity [8]: 75%; Activity [9]: 75%; Ratio IC50 (Homo sapiens [1]): 2; Activity [10]: 75%; Activity [11]: < 10%; Activity [12]: < 10%; Activity (Homo sapiens [13]): Active; Activity (FOM): inactive; Activity (FF2508): inactive; inhibition [14]: Active
O=S(=O)(Nc1cc(Sc2ncn[nH]2)c(O)c2ccccc12)c1c(F)c(F)c(F)c(F)c1F | 520 | 590 | –
O=S(=O)(Nc1cc(Sc2nnc[nH]2)c(O)c2ccccc12)c1ccc(-c2ccccc2)cc1 | 80 | 220 | –
CCCCCCCCCCS(=O)(=O)Nc1cc(Sc2nnc[nH]2)c(O)c2ccccc12 | 1600 | 2100 | –
CCCCCCCCS(=O)(=O)Nc1cc(Sc2nnc[nH]2)c(O)c2ccccc12 | 720 | 1660 | –
